Broadly, the CC50 is the concentration that lowers cell viability or growth by half. Lower therefore signals harm at low concentration. For orientation: EC50 means the midpoint of the concentration-response curve. The low end stands for greater potency, the high end for weaker potency.

Active and inactive are the calls of the source. No cut-off for these calls is given here.

Assay [1] concerns MT2. Description: Cytotoxicity against human MT2 cells by MTT assay. Format: functional. Put shortly: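 Human MT-2 cells, MTT colorimetric read-out. CC50 is the concentration giving 50% inhibition of MT-2 cell growth.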
In general terms: Tetrazolium dyes change colour on reduction, which living cells bring about.

For assay [2], the system named is Human immunodeficiency virus 1. Put plainly: Antiviral activity against HIV1 3B in human MT2 cells by MTT assay. It is filed as functional, organism-based. Particulars: for EC50: Human immunodeficiency virus 1, 3B. The gist of the method:
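HIV-1 IIIB infection of human MT-2 T-cells; MTT colorimetric read-out of cell protection. Antiviral curves were run in triplicate at each concentration.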

In the case of `Cc1ccnc2c1NC(=O)c1cccnc1N2C1CC1` [NEVIRAPINE], the CC50 in assay [1] is above 10 µM.

Take `Cc1cc(Nc2nnc(Cc3c(Cl)cccc3Cl)o2)ccc1Cl`: it took 1.3 µM to reach a half-maximal effect in assay [2] (EC50). In assay [1], this compound showed a CC50 above 100 µM.

In the case of `Clc1ccc(Nc2nnc(Cc3c(Cl)cccc3Cl)o2)cc1Cl`, in assay [2], the EC50 was determined as 0.31 µM. This compound gave a CC50 in assay [1] above 100 µM.

For `Clc1ccc(Nc2nnc(Cc3ccccc3)o2)cc1`, the outcome in assay [2] was inactive. This compound returned a CC50 in assay [1] of 31 µM.

`O=C1Nc2ccc(Cl)cc2C(C#CC2CC2)(C(F)(F)F)O1` (single isomer, unassigned) [EFAVIRENZ]: the CC50 in assay [1] came to 3 µM.

For `Clc1ccc(Nc2nnc(Cc3c(Cl)cccc3Cl)o2)cc1`, a half-maximal effect in assay [2] (EC50) was put at 0.82 µM. In assay [1], this compound returned a CC50 of 20 µM.

As to `Cc1cn([C@H]2C=C[C@@H](CO)O2)c(=O)[nH]c1=O` [STAVUDINE], in assay [2], a half-maximal response (EC50) required 1.6 µM. Moreover, the CC50 in assay [1] is above 100 µM.

For the compound `COc1cc(Nc2nnc(Cc3c(Cl)cccc3Cl)o2)c(Cl)cc1Cl`, in assay [2], the result was inactive. Moreover, half-maximal cytotoxicity in assay [1] (CC50) was put at 9 µM.

As to `Clc1ccc(Cc2nnc(Nc3ccc(Cl)cc3)o2)cc1`, in assay [2], the result was inactive. This compound showed a CC50 in assay [1] above 100 µM.

Take `COc1ccc(Cc2nnc(Nc3ccc(C)cc3)o2)cc1OC`: the result in assay [2] was inactive. In assay [1], this compound displayed a CC50 of 61 µM.

`FC(F)(F)c1cc(Nc2nnc(Cc3c(Cl)cccc3Cl)o2)ccc1Cl`: the outcome in assay [2] was inactive. For the same compound, in assay [1], it took 9 µM to reach half-maximal cytotoxicity (CC50).

For `Clc1ccc(Nc2nnc(Cc3cccc(Cl)c3)o2)cc1`, the concentration for a half-maximal effect (EC50) in assay [2] is above 10 µM. The compound also displayed a CC50 in assay [1] of 32 µM.

As to `Cc1cc(C)cc(Cc2nnc(Nc3ccc(Cl)cc3)o2)c1`, the outcome in assay [2] was inactive. The compound also displayed a CC50 in assay [1] above 100 µM.

Regarding `c1ccc(Cc2nnc(Nc3ccccc3)o2)cc1`, the result in assay [2] was inactive. Besides, the CC50 in assay [1] is above 100 µM.

Values taken from ChEMBL document CHEMBL1137600, “From docking false-positive to active anti-HIV agent” (J Med Chem, 2007).
